Series [1] concerns Mycobacterium tuberculosis. Put plainly: Antimycobacterial activity against Mycobacterium tuberculosis H37Rv assessed as inhibition of microbial growth incubated for 1 week by alamar blue based assay. The class given is functional. Particulars: 168 h, time 1 weeks. The essentials:
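M. tuberculosis H37Rv by Microplate Alamar Blue Assay; MIC reported in μg/mL, with isoniazid, rifampicin and ethambutol run as standard drugs.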

The nature of series [2]: Cytotoxicity against mouse RAW264.7 cells assessed as reduction in cell viability at 50 ug/ml incubated for 72 to 96 hrs by MTT assay. The conditions noted are these: at 50 µg/mL, time 72-96 hrs, read-out: INH. Type of series: cell-based.
Series [3] deals with Mycobacterium tuberculosis. The experiment in a line: Antimycobacterial activity against Mycobacterium tuberculosis H37Rv assessed as reduction in colony forming unit at 1 to 10 ug/ml incubated for 7 days in nutrient starvation medium by alamar blue based serial dilution method. The conditions noted are these: dose 1-10 µg/ml; time 7 day. Type of series: functional. The essentials: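 Culture starved in PBS at 37 °C for six weeks, then exposed to compounds, isoniazid or rifampicin at 10 μg/ml for seven days; persisters counted by MPN assay.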

Series [4] deals with T1, Enoyl-[acyl-carrier-protein] reductase [NADH] (Mycobacterium tuberculosis, UniProt P9WGR1).
T1 sequence (P9WGR1 whole entry): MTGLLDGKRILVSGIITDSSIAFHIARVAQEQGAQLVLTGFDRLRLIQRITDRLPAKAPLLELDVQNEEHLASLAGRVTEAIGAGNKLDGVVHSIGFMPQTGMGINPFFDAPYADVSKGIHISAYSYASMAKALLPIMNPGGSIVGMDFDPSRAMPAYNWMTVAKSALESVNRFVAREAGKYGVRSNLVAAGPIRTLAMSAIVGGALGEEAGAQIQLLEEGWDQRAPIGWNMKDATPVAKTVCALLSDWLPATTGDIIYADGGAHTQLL
The experiment in a line: Inhibition of recombinant Mycobacterium tuberculosis His6-tagged InHA expressed in Escherichia coli BL21 using trans-2-dodecenoyl-Coenzyme A as substrate. The procedure, abridged:
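M. tuberculosis InhA screened at 50 μM, and compounds above 70% inhibition also at 5 μM; triclosan positive control; triplicate assays; IC50 from 4-parameter curve fit using at least seven points.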

In series [5] the test system is Mycobacterium tuberculosis. Put plainly: Antimycobacterial activity against Mycobacterium tuberculosis H37Rv infected in mouse primary macrophage cells assessed as reduction in colony forming unit at 10 uM incubated for 48 hrs followed by macrophage lysis and measured after 3 weeks by alamar blue based serial dilution method. Type of series: functional. Particulars: time 23 day. The essentials:
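Macrophages infected with M. tuberculosis, then exposed to compounds at 10 μM final for two days; bacteria suspended in 7H9 broth, serially diluted, plates incubated at 37 °C and growth read after three weeks.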

Molecules are shown by their SMILES.

Results on 19 molecules are retold here after ChEMBL document CHEMBL4765327, “Design and synthesis of thiourea-based derivatives as Mycobacterium tuberculosis growth and enoyl acyl carrier protein reductase (InhA) inhibitors” (Eur J Med Chem, 2020).

On to `S=C(NCc1ccccc1Br)Nc1ccccc1`, for which the MIC in series [1] was above 77.9 µM.

For `Cc1cccnc1NC(=S)Nc1ccc(F)cc1`, the MIC in series [1] turned out to be 47.9 µM.

Turning to `Cc1cccnc1NC(=S)Nc1ccc2ccccc2c1`, in series [1], the MIC was above 85.3 µM.

Take `O=C(NCc1ccccc1Br)Nc1ccccc1`: the MIC in series [1] was above 82 µM.

In the case of `Cc1cccnc1NC(=S)Nc1ccc(I)cc1`, the MIC in series [1] was determined as 2.11 µM. Further, in series [2], the cytotoxicity at 50 ug/ml was found to be 31.2%. For the same molecule, the “fold change (FC)” value in series [3] amounted to 2.

Regarding `O=[N+]([O-])c1ccc(NC(=S)NCc2ccccc2Br)cc1`, the MIC in series [1] came out at 4.26 µM. For the same molecule, the cytotoxicity at 50 ug/ml in series [2] came to 24.9%. For the same molecule, the 50% inhibitory concentration (IC50) in series [4] turned out to be 15.6 µM.

For the molecule `S=C(NCc1ccccc1Cl)Nc1ccccc1`, in series [1], the MIC is above 90.2 µM.

With `CC[C@@H](CO)NCCN[C@@H](CC)CO` [ETHAMBUTOL], in series [1], the MIC turned out to be 7.6 µM.

Consider `COc1ccc(NC(=S)Nc2ncccc2C)cc1`, for which the MIC in series [1] was 45.8 µM.

For the molecule `Cc1cccnc1NC(=S)Nc1ccc(Br)cc1`, the MIC in series [1] turned out to be 2.42 µM. In addition, in series [2], the cytotoxicity at 50 ug/ml was determined as 30.8%.

As for `Cc1cccnc1NC(=S)Nc1ccc(Cl)cc1Cl`, in series [1], the MIC is 2.5 µM. In addition, the cytotoxicity at 50 ug/ml in series [2] is 34%. Moreover, the “fold change (FC)” value turned out to be 2.3 in series [3] and 1.4 in series [5].

Turning to `Cc1cccnc1NC(=S)Nc1cc(C(F)(F)F)cc(C(F)(F)F)c1`, in series [1], the MIC is above 66 µM.

Take `CO[C@H]1/C=C/O[C@@]2(C)Oc3c(C)c(O)c4c(O)c(c(/C=N/N5CCN(C)CC5)c(O)c4c3C2=O)NC(=O)/C(C)=C\C=C\[C@H](C)[C@H](O)[C@@H](C)[C@@H](O)[C@@H](C)[C@H](OC(C)=O)[C@@H]1C` [RIFAMPIN]: in series [1], the MIC is 0.12 µM. In addition, in series [3], the “fold change (FC)” value turned out to be 1.6.

Regarding `NNC(=O)c1ccncc1` [ISONIAZID], the MIC in series [1] came out at 0.36 µM. For the same molecule, the entries for the “fold change (FC)” value in series [3] and in series [5] were 1.4 and 2.5, respectively.

Regarding `O=C(NCc1ccccc1Cl)Nc1ccccc1`, the MIC in series [1] was above 95.8 µM.

For the molecule `Cc1cccnc1NC(=S)Nc1ccccc1C(F)(F)F`, the MIC in series [1] is above 80.4 µM.

With `Cc1ccc(NC(=S)Nc2ncccc2C)cc1`, the MIC in series [1] was determined as 97.3 µM.

Turning to `Cc1cccnc1NC(=S)Nc1ccccc1`, the MIC in series [1] is above 103 µM.

Turning to `O=[N+]([O-])c1ccc(NC(=S)NCc2ccccc2Cl)cc1`, the MIC in series [1] was 2.42 µM. The cytotoxicity at 50 ug/ml in series [2] was 29.9%. The results for the “fold change (FC)” value in series [3] and in series [5] were 2.6 and 1.8, respectively. The IC50 in series [4] was 17.7 µM.
